Hits are enriched below; roughly 3.6% of the tested compounds scored in any of these assays.
AHR act = activators of human aryl hydrocarbon receptor | AHR-responsive luciferase reporter cells, luminescence | activation, % at 5 µM | 320,000 compounds, 2.5% hits | P35869; in the data active = activation above about 47%
PolyA inh = inhibitors of polyadenylation in S. cerevisiae | S. cerevisiae SKY197-pL101 polyadenylation reporter, beta-gal luminescence; efflux-impaired pdr1/pdr3 knockout yeast; score 100 = 6 SD above DMSO | activity score, % at 12 µM | 300,000 compounds, 0.02% hits;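 active = lowest replicate activity score at least 50, where 100 means six control SD above control mean; inconclusive = lowest score under 50 but half or more replicates reach 50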;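 also: yeast exposed to compound for 9 h at 30 °C; higher score means more reporter readthrough which indicates perturbed polyadenylation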
STAT3 act = increases IL-6 driven STAT3 reporter signal. U3A cells, IL-6 STAT3-luciferase reporter, luminescence; 100% = signal with IL-6 EC80 alone. activation (% of control), % at 5.6 µM. 190,000 compounds, 0.91% hits. AID 871;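 active = activation above the screen-wide mean of compound activation plus 3 SD, cut at about 130% in these data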
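Material: STAT1-lacking human U3A cells, STAT3 luciferase reporter | Benchmarks: IL-6-only wells as 100% reference | Probe or stimulus: IL-6 (33 ng/mL) | Timing: Compound 1 h, then IL-6 6 h at 37 °C | Detection: Luminescence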
PERK inh = blocks human PERK kinase | Q9NZJ5 | CHO PERK-DD fusion, SEAP luminescence translation reporter | inhibition, % at 5.6 µM | 220,000 compounds, 0.17% hits;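 active = inhibition above the mean inhibition of all tested compounds plus 3 SD, set separately per screening campaign, cut at about 2.9% in these data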;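 also: PERK kinase domain activated by AP20187 dimerizer at 100 nM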
Hsp70 activator = Hsp70 transcriptional activation, primary screen; 200,000 compounds, 0.04% hits; AID 1203; HeLa Hsp70 promoter luciferase reporter, luminescence; scaled: vehicle 0, proteasome-inhibitor control 100%; activation, % at 10 µM;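 active = activation above the mean across all tested compounds plus 3 SD, cutoff set per campaign, cut at about 5.5% in these data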
HSF1 inhib = HSF1 inhibition; activity change, negative = inhibition, % at 7.5 µM (by protocol); 300,000 compounds, 0.77% hits; NIH3T3-HGL HSE-luciferase, MG132-induced, luminescence 8 h; active compounds read low;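 active = more than half of replicate wells show activity change below -50%, luminescence cut by over half; inconclusive = some wells, but at most half, below -50%; inactive = no replicate well below -50%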;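 also: luciferase reports HSF-1 transcriptional activity via heat shock element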
AHR act confirm = human AHR activation, confirmation. shares compounds with AHR act. human cells, AHR-responsive luciferase reporter, luminescence. activation, % at 9 µM. 2,300 compounds, 87% hits. AID 2845; in the data active = activation above about 49%;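 also: HepG2 hepatoma cells carrying a DRE-driven firefly luciferase reporter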
PXR act counter = counter-screen for AHR activators: human PXR activators; shares compounds with AHR act; cell-based PXR reporter, luciferase luminescence; activation, % at 11.6 µM; 2,300 compounds, 88% hits; AID 434939; in the data active = activation above about 11%;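 also: human hepatoma DPX-2 cells expressing full-length human PXR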
Of the large screens only hits and unclear results are named; the others gave an inactive call (follow-up assays come after a bar, where shown).

C=CCn1cc(/C=N/NC(=O)COc2cccc3cccnc23)c2ccccc21	AHR act 82 | AHR act confirm inactive | PXR act counter 38
CN(C)c1ccc(NC(=O)/C=C/c2c(Cl)cccc2Cl)cc1	AHR act 100 | AHR act confirm 147 | PXR act counter 87
Clc1ccc(-n2nnc(-c3cccnc3)n2)cc1Cl	AHR act 112 (no result: STAT3 act) | AHR act confirm 135 | PXR act counter 38
c1ccc(-c2c3ccccc3nc3[nH]c4ccccc4c23)cc1	AHR act 103 | AHR act confirm 68 | PXR act counter 32
N#CC(C#N)=C1C=CC=CN1/C(=C\c1ccco1)C(=O)c1ccc(Cl)cc1	AHR act 178.0 (no result: PolyA inh, HSF1 inhib) | AHR act confirm 132.7 | PXR act counter 51.0
O=C(NCc1ccccc1)c1ccc(NC(=O)C2CCCO2)cc1 (stereo unspecified)	none (no result: STAT3 act, PERK inh, Hsp70 activator)
O=C(CSc1cc(Cl)ccc1Cl)NC1CCCC1	none (no result: STAT3 act, PERK inh, Hsp70 activator)
Cc1ccc(N=Nc2c(O)[nH]c3ccc(F)cc23)cc1	AHR act 114 (no result: STAT3 act, Hsp70 activator) | AHR act confirm 129 | PXR act counter 22
COc1ccccc1CNC(=O)CN1CCN(c2ccc(C(C)=O)cc2)CC1	none (no result: STAT3 act, PERK inh, Hsp70 activator)
O=c1[nH]c(-c2ccc(O)cc2)nc2scc(-c3cccs3)c12	AHR act 123.9 (no result: STAT3 act, Hsp70 activator) | AHR act confirm 86.5 | PXR act counter 22.7
O=C(NNC(=O)c1sccc1-n1cccc1)c1ccc(Cl)cc1	AHR act 90 | AHR act confirm 100 | PXR act counter 28
NC(=O)C1CCCN(CC(=O)Nc2ccccc2C(=O)NC2CC2)C1 (stereo unspecified)	none (no result: PolyA inh, STAT3 act, PERK inh, Hsp70 activator, HSF1 inhib)
O=C1c2ccccc2NC(c2ccc(Br)s2)N1O (stereo unspecified)	AHR act 80 (no result: STAT3 act, PERK inh, Hsp70 activator) | AHR act confirm 81 | PXR act counter 25
O=C(Nc1ccc(F)cc1)c1ccc2nc[nH]c2c1	AHR act 147 | AHR act confirm 136 | PXR act counter 14
Fc1cccc(NC(=S)Nc2cccc3ccccc23)c1	AHR act 82 (no result: STAT3 act, PERK inh, Hsp70 activator) | AHR act confirm 62 | PXR act counter 100
O=C(CSc1nnc2c(n1)[nH]c1ccccc12)NCc1ccccc1F	none (no result: STAT3 act, PERK inh, Hsp70 activator)
O=C(Nc1cccc(Cl)c1)c1ccccc1	none (no result: PolyA inh, STAT3 act, PERK inh, Hsp70 activator, HSF1 inhib)
O=C(C[C@@H]1C/C=C\C[C@@H](Cc2ccc(F)cc2)C(=O)OC[C@@H]2CCCN2C1=O)NCCO	none (no result: PolyA inh, STAT3 act, PERK inh, Hsp70 activator, HSF1 inhib)
CCOc1ncccc1C(=O)Nc1ccc2c(c1)OCO2	AHR act 110 | AHR act confirm 130 | PXR act counter 32
CCOc1ccc2nc(SCC(=O)Nc3ccc4[nH]c(=O)[nH]c4c3)[nH]c2c1	none (no result: STAT3 act, PERK inh, Hsp70 activator)
CC(=O)/C(=N/Nc1ccc(Br)cc1)Sc1cccc2cccnc12	AHR act 125 | AHR act confirm 116 | PXR act counter 180
CC(=O)ONC(=Nc1ccccc1)c1nonc1N	none (no result: STAT3 act, Hsp70 activator)
CCC(C)(C)n1nnnc1CN(Cc1ccco1)Cc1cc2cc3c(cc2[nH]c1=O)OCO3	AHR act 107 | AHR act confirm 86 | PXR act counter 147
O=C(NCCc1ccccc1)c1c[nH]c2c(F)cccc2c1=O	AHR act 140.6 (no result: STAT3 act, PERK inh, Hsp70 activator) | AHR act confirm 129.9 | PXR act counter 83.5
CC(=O)c1ccc(NC(=O)CN2C(=O)COc3ccc(S(=O)(=O)N4CCCC4)cc32)cc1	none (no result: STAT3 act, PERK inh, Hsp70 activator)
Nc1[nH]ncc1C(=O)Nc1cccc(C(F)(F)F)c1	AHR act 90.7 | AHR act confirm 50.5
CSc1nnc(C)c(=O)n1COC(=O)/C=C/c1ccc2c(c1)OCO2	none (no result: HSF1 inhib)
Cn1c(CNc2cccc(Cl)c2)nnc1SCC#N	none
C=CCn1cc(/C=N/N2C(=O)C3C4C=CC(C4)C3C2=O)c2ccccc21 (stereo unspecified)	none
COc1ccccc1-c1sc2cc3c(cc2c1C#Cc1ccccn1)OCO3	AHR act 103.9 (no result: PolyA inh, STAT3 act, PERK inh, Hsp70 activator, HSF1 inhib) | AHR act confirm 115.5 | PXR act counter 176.3
CN(C)C=Nc1ccc2nn(-c3ccccc3)nc2c1	AHR act 109 | AHR act confirm 117 | PXR act counter 17
Cc1cccc(Nc2nc(NCC3CCCO3)nc(N)c2[N+](=O)[O-])c1 (stereo unspecified)	none
O=C(N/N=C/c1sc(=O)[nH]c1-[n+]1ccc2ccccc2c1)c1ccccc1[O-]	AHR act 84 (no result: STAT3 act, PERK inh, Hsp70 activator) | AHR act confirm 71 | PXR act counter 12
Cc1nnc(N/N=C/c2c(Cl)cccc2Cl)n1N	none
COc1ccc(C(=O)N/C(=C\c2ccco2)C(=O)NCCN2CCOCC2)cc1	none (no result: STAT3 act, PERK inh, Hsp70 activator)
O=C(CSc1nc2ccccc2s1)NCc1ccc2c(c1)OCO2	AHR act 80 | AHR act confirm 106 | PXR act counter 42
O=C(Nc1ccc2c(c1)OCO2)c1c(Cl)nc2sccn12	AHR act 114.2 | AHR act confirm 154.2 | PXR act counter 53.3
Cc1cc2n(n1)SC(Nc1ccc(F)c(Cl)c1)N2 (stereo unspecified)	AHR act 89 | AHR act confirm 106 | PXR act counter 52
c1nc(NCc2ccc3c(c2)OCO3)c2cc(-c3ccc4c(c3)OCCO4)ccc2n1	none (no result: PolyA inh, STAT3 act, PERK inh, Hsp70 activator, HSF1 inhib)
S=c1nc2ccccc2c2nc(-c3ccccc3Br)[nH]n12	AHR act 122.8 (no result: STAT3 act, PERK inh, Hsp70 activator) | AHR act confirm 129.5 | PXR act counter 37.8
CCOC(=O)N1CCN(S(=O)(=O)c2ccc(C(=O)NNc3nc4c(C)cccc4s3)cc2)CC1	none
Oc1ccc2ccc3[nH]cnc3c2c1	AHR act 80 (no result: STAT3 act, Hsp70 activator) | AHR act confirm inactive | PXR act counter 22
Cc1cccc(NC(=O)CCC(=O)c2cccs2)n1	none (no result: STAT3 act, PERK inh, Hsp70 activator)
Cc1c(O)ccc(/C=N/Nc2nc(-c3cccnc3)nc3ccccc23)c1O	none (no result: STAT3 act, Hsp70 activator)
COC(=O)[C@]1(C)N[C@H](CN(C)C(=O)Nc2ccc(C(F)(F)F)cc2)[C@@H]2C(=O)N(C)C(=O)[C@@H]21	none (no result: PolyA inh, STAT3 act, PERK inh, Hsp70 activator, HSF1 inhib)
N#Cc1ccccc1NC(=O)c1ccccc1OCC(=O)NCc1ccco1	AHR act 117 | AHR act confirm 109 | PXR act counter 47
CCCCN(C)Cc1c(O)ccc2c(=O)c(-c3ccccc3OC)coc12	none (no result: STAT3 act, PERK inh, Hsp70 activator)
Cn1cccc1/C=N/n1c(-c2ccc(C(C)(C)C)cc2)n[nH]c1=S	AHR act 126 | AHR act confirm 104 | PXR act counter 261
Cc1cc2occ(CC(=O)NCc3cccs3)c2cc1C(C)C	none
Clc1ccc2[nH]c3c(NCCN4CCOCC4)ncnc3c2c1	AHR act 80 | AHR act confirm 93 | PXR act counter 51
CN(C)S(=O)(=O)Oc1ccccc1C(=O)Nc1cccc(C(F)(F)F)c1	AHR act 82.3 | AHR act confirm 100.5 | PXR act counter 55.1
NC1=NC(=O)/C(=C/c2ccc(-c3ccc(S(N)(=O)=O)cc3)o2)S1	AHR act 121 (no result: STAT3 act, PERK inh, Hsp70 activator) | AHR act confirm 88 | PXR act counter 16
